Most compounds without a hit are left out; they make up all but 3% or so of the library.
HNF4A DNA FP: change in binding of human HNF4A to DNA, primary screen, biochemical, fluorescence polarization, FITC-DNA; 1 h; activity change, % at 10 µM; actives 0.3% (n = 360,000); in the data active = activity change above about 30%, passing the limit was not always enough
SENP1 FRET inh: human SENP1 catalytic domain inhibitors, primary screen, biochemical, FRET, uHTS | Sentrin-specific protease 1 (Homo sapiens), Q9P0U3 | recombinant SENP1 catalytic domain, CyPet-SUMO1-YPet FRET cleavage | inhibition, % at 10 µM | actives 0.21% (n = 360,000);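 active = inhibition at least 30% at 10 µM, raw YFP signal under a set limit, fluorescence ratio 0.5 to 1.5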;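 also: 0% = enzyme with DMSO and 100% = no enzyme wells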
Target sequence (Q9P0U3 419-644 limits assumed): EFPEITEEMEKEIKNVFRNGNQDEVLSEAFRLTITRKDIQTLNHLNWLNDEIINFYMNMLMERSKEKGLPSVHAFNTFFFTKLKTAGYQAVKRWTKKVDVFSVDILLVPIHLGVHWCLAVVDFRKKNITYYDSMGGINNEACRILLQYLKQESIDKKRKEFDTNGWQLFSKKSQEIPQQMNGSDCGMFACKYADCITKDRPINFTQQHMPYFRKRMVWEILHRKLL
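Test system: human SENP1 catalytic domain; medium: Tris pH 8 buffer plus EDTA, NaCl, BME, BSA, NP40, catalase; incubation: 50 min reaction at room temperature; technique: FRET, CFP and YFP emission; controls: no-enzyme low control and enzyme-plus-DMSO high control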
Myeloid diff MLP: induction of myeloid progenitor differentiation, primary screen, cell-based, flow cytometry, MLPCN library. ER-HoxA9 myeloid progenitors, lysozyme-GFP differentiation. calls only at 10 µM. actives 1% (n = 360,000). AID 624256, 2012;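 active = normalized GFP-positive differentiation at or above the plate's own cutoff, the solvent-only control mean plus 3 SD; inconclusive = no clear call, values can overlap the other calls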;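 also: cells exposed to compound for four days before flow analysis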
Cardio protect: cardioprotection against H2O2-induced cell death, primary screen, uHTS, H9c2 cells, ATPLite luminescence; H9c2 cardiomyocytes, H2O2 injury protection, 2 h; protection from H2O2 cell death, % at 20 µM; actives 0.63% (n = 360,000); AID 588492, 2011;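 active = compounds giving at least 50% protection of heart cells from peroxide-induced death in the single-dose screen, raw or plate-pattern-corrected value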;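 also: 0% = DMSO wells with peroxide and 100% = DMSO wells without peroxide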
DSG3 Ab inh: inhibitors of pemphigus antibody binding to DSG3, primary screen, biochemical, bead-based, flow cytometry, scFv-GFP; DSG3-coupled beads, scFv-anti-DSG3-GFP binding; hits give low values; binding (percent of control), % at 10 µM; actives 0.48% (n = 310,000); AID 588358, 2011;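 active = binding more than 3 SD below its plate's average and above zero; inconclusive = below that plate limit but binding exactly zero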;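 also: hits lower antibody fragment binding to DSG3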
Exocytosis inh: LAMP-1 surface exposure blockers, TALL-104 cells – cell-based, flow cytometry, MLPCN library, primary screen; actives 0.66% (n = 360,000); TALL-104 LAMP-1 surface exposure; cells stimulated with thapsigargin and PMA; AID 651702, 2012; inhibition, % at 10 µM;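 active = inhibition above about 55%, limit read from the data; inconclusive = no clear call, values can overlap the other calls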
* = called active by the depositor; i = inactive; ? = inconclusive; . = no result shown; + = active, no number.

SMILES	HNF4A DNA FP	SENP1 FRET inh	Myeloid diff MLP	Cardio protect	DSG3 Ab inh	Exocytosis inh
O=C(Nc1ccccc1N1CCOCC1)c1cc(-c2ccco2)nc2ccccc12	-7.4	4.4	i	7.5	105.6	4.1
Cc1ccc(/C=C2/NC(=O)N(Cc3ccccc3)C2=O)s1	55.0*	-8.2	i	0.7	112.2	-3.7
COc1ccc(CCn2c(Br)nc3c2c(=O)[nH]c(=O)n3C)cc1	-1.1	2.1	?	63.9*	94.6	2.0
O=C(Nc1ccc2c(c1)oc1ccccc12)c1ccncc1	-3.7	-3.2	i	6.1	-8.2*	1.0
CCOC(=O)c1c(CSc2ccccc2)oc2cc(Br)c(O)c(CN(C)C)c12	-1.9	-3.8	i	0.8	107.0	3.8
O=c1oc(-c2ccco2)nc2c1cnn2-c1ccccc1	2.9	1.0	i	50.7*	.	6.1
Cc1nnc(SCC(=O)NC2CCCC2)n1-c1ccccc1	-2.2	2.9	i	7.0	112.7	2.1
COC(=O)c1ccc(NC(=O)c2cn(-c3ccccc3)nc2-c2ccncc2)cc1	7.3	0.7	i	10.8	84.0	-2.4
COc1ccc(-c2oc3ncnc(NCCN4CCOCC4)c3c2-c2ccc(OC)cc2)cc1	-0.8	0.0	i	74.9*	.	23.3
CCOc1ccccc1CNCC1CCCO1 (centres undefined)	3.9	0.3	i	-0.3	112.2	12.2
CCN(CC(=O)Nc1c(F)cccc1F)C(=O)CCCOc1ccccc1	1.0	0.3	i	0.4	98.5	7.7
CC(Oc1ccc2ccccc2c1)C(=O)NNC(=O)Nc1ccccc1 (centres undefined)	-0.9	1.0	i	-2.1	115.9	26.3
Cc1cccc(OCCCC(=O)NNC(=O)c2ccccn2)c1	-2.0	0.5	i	50.5*	100.2	8.4
CC(=O)c1ccc(NC(=O)c2cn(-c3ccccc3)nc2-c2ccncc2)cc1	-2.0	0.2	i	7.5	69.1*	-1.8
Cc1cc(C)c(C)c(S(=O)(=O)N2CCN(C(=O)CCc3nc4ccccc4c(=O)[nH]3)CC2)c1C	0.9	-1.3	i	70.4*	99.3	0.2
Cc1nc2c(OCc3ccc(C(F)(F)F)cc3)cccn2c1N(C)CC1CC1	-1.9	-32.1	i	-8.7	.	2.6
COC(=O)c1cccc(C23CC4(C2)[C@H](CN(Cc2ccc(C(F)(F)F)cc2)[C@@H]4c2ccccc2)C3c2ccc(Cl)nc2)c1 (some centres undefined)	7.2	-0.2	i	-2.7	97.8	77.4*
CC1(C)N=C(N)N=C(N)N1c1ccc(OCC(=O)N2CCOCC2)c(Cl)c1	1.9	1.7	+	0.8	98.5	-1.0
Cc1c(C#N)c(N)nc2c3c(sc12)NC(=O)CC3c1ccc(Cl)cc1 (centres undefined)	-1.7	-16.4	i	50.1*	102.0	-0.2
CS(=O)(=O)N1CCN(c2ccccc2NC(=O)c2ccc([N+](=O)[O-])o2)CC1	-0.6	0.5	i	35.1	27.5*	-1.2
O=C1ON=C(c2ccccc2)/C1=C/c1ccc(O)c(O)c1	-4.0	1.6	i	57.6*	89.6	-16.6
CSCCC(NC(=O)C1CCC(C)CC1)C(=O)OCC(=O)c1ccc(Cl)cc1 (centres undefined)	5.0	2.1	i	-7.5	3.8*	-2.6
O=S(=O)(Nc1ccon1)c1ccc(Br)s1	39.1*	-43.0	i	5.2	104.1	3.1
Cc1ccc(-c2nnc(CSc3nnc(COc4ccccc4)n3-c3ccccc3)o2)cc1	-0.2	2.5	i	-3.8	.	-0.2
O=C1N[C@@H](Cc2ccccc2)COC(=O)[C@H](Cc2ccc(F)cc2)C/C=C\C[C@H]1CC(=O)N(CCO)Cc1ccccc1	4.7	1.6	i	24.0	85.9	12.5
SMILES	HNF4A DNA FP	SENP1 FRET inh	Myeloid diff MLP	Cardio protect	DSG3 Ab inh	Exocytosis inh
O=C(N/N=C/c1ccc([N+](=O)[O-])o1)c1sc2ccccc2c1Cl	9.9	-0.7	i	11.1	81.8*	2.6
CC(C)(C)C(=O)N1CCN(c2nc3ccc(Br)cc3s2)CC1	3.7	0.8	+	-6.2	93.6	10.1
Cc1ccc(-n2c(-c3ccncc3)nnc2-c2cccs2)cc1	2.9	1.2	i	6.0	-8.5*	1.0
COc1ccc(C(=O)COC(=O)Cn2cnc3ccccc3c2=O)c(OC)c1	0.9	-1.1	i	3.7	93.1	-6.9
O=C(O)/C=C/C(=O)Nc1ccc(C2(c3ccc(NC(=O)/C=C/C(=O)O)cc3)c3ccccc3-c3ccccc32)cc1	-4.6	-0.2	i	6.5	116.5	-3.5
CCCc1ccc(S(=O)(=O)N/N=C\c2ccc3c(c2)OCO3)cc1	-0.1	1.8	i	-12.9	102.4	-0.1
Clc1nc2nc3n(c2nc1Cl)CCC3	0.0	-6.3	i	0.7	92.6	5.0
CN(c1ccccc1)S(=O)(=O)c1ccc(NC(=O)CC(=O)c2ccccc2)cc1	-0.4	-1.1	+	-4.7	.	5.4
CN(C)S(=O)(=O)n1cc(/C=C(\NC(=O)c2ccccc2F)C(=O)N2CCOCC2)c2ccccc21	4.2	2.9	i	0.4	17.8*	4.3
Cc1ccccc1OCC(=O)NNC(=O)Cn1[nH]c(=O)c2ccccc2c1=O	-8.1	1.3	i	52.8*	133.9	4.2
CC(=O)N1c2ccc(S(=O)(=O)N(C)C3CCCCC3)cc2CC1C (centres undefined)	-6.4	-0.7	i	-1.7	.	-1.8
Cc1cccc(OCc2nnc(SCC(=O)Nc3ncc(C)s3)o2)c1	2.7	-0.2	i	-1.1	112.0	-0.4
COc1ccc(NC(=O)CN(C)C(=O)CCNC(=O)c2ccccc2OC)cc1	-2.4	0.3	i	-2.8	101.8	-4.6
CC(=O)c1sc2nc(-c3cccs3)cc(C(F)(F)F)c2c1N	10.7	-5.5	+	1.7	141.9	29.9
COC(=O)c1ccc(C2C(Oc3ccccc3)C(=O)N2CCc2ccc(OC)c(OC)c2)cc1 (centres undefined)	-1.1	3.1	i	-4.2	82.8*	-2.8
COc1ccc([C@H]2CN(c3ccc(OC)cc3)C(=O)[C@@H]2CC(=O)Nc2ccc(Br)cc2)cc1	3.1	0.7	+	-16.2	103.8	-3.0
CCOC(=O)CSc1nc2ccsc2c(=O)n1C1CCN(C(=O)OCC)CC1	-0.6	-0.6	i	9.7	98.2	-2.8
CCCc1nc(SCC(=O)N2CCN(c3ccccc3)CC2)c2c(=O)n(C)c(=O)n(C)c2n1	0.8	2.8	+	23.8	97.6	-4.2
CCNC(=O)NC(=O)CN(C)c1ccccc1	1.8	2.6	i	-0.6	117.4	-5.0
Cc1ccc(-n2cc(CN3CCC(CO)(Cc4cccc(C(F)(F)F)c4)CC3)cn2)cc1	1.1	1.9	+	-10.2	95.1	48.1
